Values joined by “and” are separate entries in the source; they are usually repeats but may differ in a detail not shown here. Identical values can stand only once. Values belong to the molecule of their own block, whether it stands above or below them. Active and inactive are the calls of the source. The rule behind the calls is not given here.
Assays:
[1] = target: T1, Peroxisome proliferator-activated receptor alpha (Homo sapiens) (UniProt Q07869); assay: Agonist activity at PPARalpha expressed in HEK293 cells by measuring Gal4 luciferase reporter activity relative to (S)-2- {2-[1-Ethyl-3-(4-trifluoromethoxyphenyl)ureido] indan-5-ylsulfanyl}-2- methylpropionic acid; type: functional, cell-based
T1 sequence (whole entry): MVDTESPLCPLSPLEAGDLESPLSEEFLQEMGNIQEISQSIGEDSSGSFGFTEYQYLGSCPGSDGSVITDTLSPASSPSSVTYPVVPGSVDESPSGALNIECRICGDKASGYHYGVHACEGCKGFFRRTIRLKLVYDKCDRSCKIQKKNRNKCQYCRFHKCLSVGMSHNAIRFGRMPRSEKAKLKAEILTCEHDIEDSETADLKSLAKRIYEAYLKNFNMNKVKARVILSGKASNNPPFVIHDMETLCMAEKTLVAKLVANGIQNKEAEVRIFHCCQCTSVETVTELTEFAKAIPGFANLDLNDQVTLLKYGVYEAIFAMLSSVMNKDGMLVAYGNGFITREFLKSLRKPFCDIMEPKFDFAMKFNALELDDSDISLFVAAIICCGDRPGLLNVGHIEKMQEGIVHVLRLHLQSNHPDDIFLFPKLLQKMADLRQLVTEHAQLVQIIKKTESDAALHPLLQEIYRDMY
How it was run: (§1)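 HEK293 cells grown in DMEM/F-12 with 10% FBS and glutamine, cotransfected with a PPARα ligand-binding domain-Gal4 chimera and a Gal4-luciferase reporter. Next day switched to 5% charcoal-treated FBS medium, replated after 6 h at 50 000 cells/well, and cultured overnight. Compound or vehicle (0.1% DMSO) added for 24 h at 37 °C. Luciferase read by Steady-Glo; percent efficacy given relative to a reference PPARα agonist.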

[2] = target: T2, Peroxisome proliferator-activated receptor alpha (Homo sapiens, UniProt Q07869); assay: Agonist activity at PPARalpha expressed in HEK293 cells by measuring Gal4 luciferase reporter activity; type: functional, cell-based; how it was run: as §1
T2 sequence (Q07869 whole entry): T1 sequence (whole entry)

[3] = target: T3, Peroxisome proliferator-activated receptor delta (Homo sapiens, UniProt Q03181); assay: Agonist activity at PPARdelta expressed in HEK293 cells by measuring Gal4 luciferase reporter activity; type: functional, cell-based
T3 sequence (Q03181 whole entry): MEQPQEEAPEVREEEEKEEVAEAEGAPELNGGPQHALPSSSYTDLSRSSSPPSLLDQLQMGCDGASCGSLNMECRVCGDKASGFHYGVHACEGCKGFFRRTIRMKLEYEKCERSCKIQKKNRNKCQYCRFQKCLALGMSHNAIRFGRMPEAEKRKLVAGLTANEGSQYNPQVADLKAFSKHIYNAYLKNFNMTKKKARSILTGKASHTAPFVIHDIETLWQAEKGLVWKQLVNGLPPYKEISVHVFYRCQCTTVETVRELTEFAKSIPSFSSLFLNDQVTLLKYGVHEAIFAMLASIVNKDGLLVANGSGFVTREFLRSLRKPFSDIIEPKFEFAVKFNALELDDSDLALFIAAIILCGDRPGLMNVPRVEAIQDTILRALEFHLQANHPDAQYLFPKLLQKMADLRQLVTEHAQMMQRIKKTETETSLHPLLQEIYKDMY

[4] = target: T4, Peroxisome proliferator-activated receptor gamma (Homo sapiens, UniProt P37231); assay: Agonist activity at PPARgamma expressed in HEK293 cells by measuring Gal4 luciferase reporter activity; type: functional, cell-based
T4 sequence (P37231 whole entry): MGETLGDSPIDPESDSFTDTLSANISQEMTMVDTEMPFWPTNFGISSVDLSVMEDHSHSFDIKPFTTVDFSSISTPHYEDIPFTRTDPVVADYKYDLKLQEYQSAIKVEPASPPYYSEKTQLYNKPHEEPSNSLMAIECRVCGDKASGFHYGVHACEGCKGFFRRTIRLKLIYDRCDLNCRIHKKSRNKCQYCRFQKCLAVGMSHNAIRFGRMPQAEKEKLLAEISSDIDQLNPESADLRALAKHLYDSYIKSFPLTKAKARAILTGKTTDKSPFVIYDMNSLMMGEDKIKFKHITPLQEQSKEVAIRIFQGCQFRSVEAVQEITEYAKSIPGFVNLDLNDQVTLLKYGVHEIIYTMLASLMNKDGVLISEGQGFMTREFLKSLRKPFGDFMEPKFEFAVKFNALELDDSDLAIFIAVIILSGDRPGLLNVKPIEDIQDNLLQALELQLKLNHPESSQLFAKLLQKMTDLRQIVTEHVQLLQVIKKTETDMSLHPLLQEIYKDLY

[5] = organism: Homo sapiens; assay: Selectivity for PPARdelta over PPARalpha
[6] = target: Liver X receptor (Homo sapiens) (UniProt Q13133+P55055); assay: Effect on LXR; type: protein assay
[7] = target: Retinoid X receptor (Homo sapiens) (UniProt P28702+P48443+P19793); assay: Effect on RXR; type: protein assay
Chain of Retinoid X receptor (Homo sapiens) (P19793 whole entry, looked up): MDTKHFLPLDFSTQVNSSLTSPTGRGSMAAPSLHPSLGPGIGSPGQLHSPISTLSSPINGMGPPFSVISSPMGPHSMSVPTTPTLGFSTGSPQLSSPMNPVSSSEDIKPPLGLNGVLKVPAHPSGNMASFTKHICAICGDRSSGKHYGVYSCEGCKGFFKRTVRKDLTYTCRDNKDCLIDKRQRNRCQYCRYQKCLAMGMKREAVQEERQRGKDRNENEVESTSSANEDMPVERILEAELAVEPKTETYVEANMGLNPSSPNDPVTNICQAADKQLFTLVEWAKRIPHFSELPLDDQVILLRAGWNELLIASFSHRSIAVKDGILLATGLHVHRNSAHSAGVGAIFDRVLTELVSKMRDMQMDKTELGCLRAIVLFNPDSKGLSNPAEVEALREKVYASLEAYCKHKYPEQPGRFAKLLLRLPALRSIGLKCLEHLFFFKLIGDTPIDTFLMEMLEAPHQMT
Chain of Retinoid X receptor (Homo sapiens) (P28702 whole entry, looked up): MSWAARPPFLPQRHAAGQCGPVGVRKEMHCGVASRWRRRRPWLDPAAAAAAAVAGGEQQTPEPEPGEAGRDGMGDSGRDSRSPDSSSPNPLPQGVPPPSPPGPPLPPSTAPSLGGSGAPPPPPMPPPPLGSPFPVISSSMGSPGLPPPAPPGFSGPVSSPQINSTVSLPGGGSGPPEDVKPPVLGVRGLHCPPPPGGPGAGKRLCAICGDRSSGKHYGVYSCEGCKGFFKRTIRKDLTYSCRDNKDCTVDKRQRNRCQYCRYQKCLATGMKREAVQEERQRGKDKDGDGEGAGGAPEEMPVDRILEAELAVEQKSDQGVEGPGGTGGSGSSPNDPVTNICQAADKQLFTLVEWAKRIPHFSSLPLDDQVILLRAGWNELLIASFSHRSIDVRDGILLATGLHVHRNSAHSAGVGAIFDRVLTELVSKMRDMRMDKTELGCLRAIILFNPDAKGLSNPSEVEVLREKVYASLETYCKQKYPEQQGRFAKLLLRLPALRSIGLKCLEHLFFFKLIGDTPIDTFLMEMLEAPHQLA
Chain of Retinoid X receptor (Homo sapiens) (P48443 whole entry, looked up): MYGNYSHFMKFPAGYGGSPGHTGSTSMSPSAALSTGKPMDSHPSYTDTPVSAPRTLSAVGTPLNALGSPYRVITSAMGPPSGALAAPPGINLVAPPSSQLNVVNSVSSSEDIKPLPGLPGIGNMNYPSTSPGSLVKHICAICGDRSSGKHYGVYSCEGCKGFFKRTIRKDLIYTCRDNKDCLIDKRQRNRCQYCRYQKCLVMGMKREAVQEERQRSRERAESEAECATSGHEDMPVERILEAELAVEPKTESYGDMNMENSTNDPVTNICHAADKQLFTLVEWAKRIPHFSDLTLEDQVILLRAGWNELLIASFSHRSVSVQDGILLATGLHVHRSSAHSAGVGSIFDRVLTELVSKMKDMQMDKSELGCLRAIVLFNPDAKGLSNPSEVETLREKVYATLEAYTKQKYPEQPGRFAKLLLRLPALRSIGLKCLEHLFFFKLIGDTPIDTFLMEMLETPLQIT

[8] = system: Mus musculus; assay: Effect on lipid homeostasis in human apoA1 transgenic mouse assessed as increase in HDL-C levels at 3 mg/kg, po after 7 days; type: functional
How it was run: (§2)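 Male human apoA1 transgenic mice were given 3 mg/kg orally as a 0.5% methylcellulose suspension for 7 days. Serum HDL-C, triglyceride and free fatty acids were sampled under fed conditions and measured on a COBAS Mira Plus analyzer. n = 8/group; one-way ANOVA with Dunnett's test vs vehicle control.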

[9] = Cmax in rat at 3 mg/kg, po; type: ADME, organism-based; set-up: dose 3 mg/kg, route oral; details: in vivo
How it was run: (§3)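 Heparinized orbital-sinus blood was collected; plasma was precipitated with acetonitrile plus internal standard and quantified by LC-MS-MS using calibration standards prepared in plasma.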

[10] = Bioavailability in rat at 3 mg/kg, po; type: ADME, organism-based; details: in vivo; how it was run: as §3
[11] = Clearance in rat at 3 mg/kg; type: ADME, organism-based; set-up: dose 3 mg/kg; details: in vivo
How it was run: (§4)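 Rats given 3 mg/kg; IV formulation was a solution in 10% w/v Solutol in 5% dextrose in water (D5W). Blood was drawn by orbital sinus puncture into heparinized tubes. Plasma was protein-precipitated with acetonitrile containing internal standard, centrifuged at 5000g for 3 min and analysed by LC-MS-MS against plasma calibration standards.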

[12] = AUC in rat at 3 mg/kg; type: ADME, organism-based; set-up: dose 3 mg/kg; details: plasma
[13] = Half life in rat at 3 mg/kg; type: ADME, organism-based; set-up: dose 3 mg/kg; details: in vivo; how it was run: as §4
[14] = Tmax in rat at 3 mg/kg, po; type: ADME, organism-based; set-up: dose 3 mg/kg, route oral; details: in vivo; how it was run: as §3
[15] = system: Rattus norvegicus; assay: Increase in serum HDL-C levels in hypercholesterolemic Sprague-Dawley rat at 0.1 to 3 mg/kg/day, po after 8 days; type: functional, organism-based
How it was run: (§5)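 Male Sprague-Dawley rats (275-325 g) were fed a high-cholesterol atherogenic diet for 6 days before and throughout treatment; lean controls got normal chow plus vehicle. Drug in 0.5% Methocel was given orally at 10 mL/kg once daily for 8 days. On day 9, retro-orbital blood was taken under CO2/O2 anesthesia and serum lipids measured on a COBAS analyzer. n = 8/group; one-way ANOVA with Dunnett's test.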

[16] = system: Mus musculus; assay: Effect on lipid homeostasis in human apoA1 transgenic mouse assessed as decrease in triglyceride level at 3 mg/kg, po after 7 days; type: functional; set-up: scale not given: the % may be the effect or the level left; how it was run: as §2
[17] = target: T5, Bile acid receptor (Homo sapiens) (UniProt Q96RI1); assay: Effect on FXR
T5 sequence (whole entry): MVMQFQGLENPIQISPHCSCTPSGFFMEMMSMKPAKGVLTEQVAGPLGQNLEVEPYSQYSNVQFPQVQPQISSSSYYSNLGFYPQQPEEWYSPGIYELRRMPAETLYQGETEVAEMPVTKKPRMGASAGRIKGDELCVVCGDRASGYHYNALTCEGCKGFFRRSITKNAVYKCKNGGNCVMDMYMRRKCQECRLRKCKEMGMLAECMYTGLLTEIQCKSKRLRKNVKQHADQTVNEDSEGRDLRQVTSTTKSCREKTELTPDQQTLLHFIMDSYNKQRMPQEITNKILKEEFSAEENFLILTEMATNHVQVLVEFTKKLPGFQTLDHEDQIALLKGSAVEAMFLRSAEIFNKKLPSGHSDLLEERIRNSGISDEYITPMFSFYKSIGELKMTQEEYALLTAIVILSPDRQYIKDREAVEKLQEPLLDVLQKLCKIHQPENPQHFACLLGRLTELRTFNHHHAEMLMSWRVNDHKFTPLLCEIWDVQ

[18] = target: T6, Peroxisome proliferator-activated receptor alpha (Mus musculus, UniProt P23204); assay: Efficacy on PPARalpha in mouse by HD assay
T6 sequence (P23204 whole entry): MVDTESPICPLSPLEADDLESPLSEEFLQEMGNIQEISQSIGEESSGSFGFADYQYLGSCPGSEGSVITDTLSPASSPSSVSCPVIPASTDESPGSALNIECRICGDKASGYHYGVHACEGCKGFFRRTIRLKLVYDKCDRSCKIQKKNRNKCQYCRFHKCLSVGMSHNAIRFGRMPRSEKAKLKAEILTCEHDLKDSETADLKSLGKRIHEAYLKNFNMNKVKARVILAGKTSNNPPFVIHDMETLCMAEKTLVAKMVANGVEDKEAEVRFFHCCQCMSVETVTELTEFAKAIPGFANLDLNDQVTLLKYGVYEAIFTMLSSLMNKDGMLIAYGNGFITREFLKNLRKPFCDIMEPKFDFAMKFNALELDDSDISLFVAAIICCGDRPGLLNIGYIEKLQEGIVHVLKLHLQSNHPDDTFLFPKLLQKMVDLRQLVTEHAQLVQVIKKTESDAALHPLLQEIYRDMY

[19] = system: Mus musculus; assay: Effect on lipid homeostasis in C57BL/6J Lepob mouse assessed as decrease in serum triglyceride levels at 1 mg/kg, po after 11 days; type: functional; set-up: scale not given: the % may be the effect or the level left
How it was run: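 Seven-week-old female ob/ob (C57BL/6J-Lepob) mice were dosed orally with a 0.5% methylcellulose suspension for 11 days. Serum TG, glucose and FFA were taken under fed conditions and measured on a COBAS Mira Plus analyzer, and liver was weighed. Mean ± SEM, n = 8; one-way ANOVA with Dunnett's test vs vehicle.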

[20] = system: Mus musculus; assay: Effect on lipid homeostasis in human apoA1 transgenic mouse assessed as decrease in free fatty acid levels at 3 mg/kg, po after 7 days; type: functional; set-up: scale not given: the % may be the effect or the level left; how it was run: as §2
[21] = system: Rattus norvegicus; assay: Decrease in serum LDL-C levels in hypercholesterolemic Sprague-Dawley rat at 0.1 to 3 mg/kg/day, po after 8 days; type: functional, organism-based; how it was run: as §5
[22] = target: Retinoic acid receptor (Homo sapiens) (UniProt P13631+P10826+P10276); assay: Effect on RAR; type: protein assay
Chain of Retinoic acid receptor (Homo sapiens) (P10276 whole entry, looked up): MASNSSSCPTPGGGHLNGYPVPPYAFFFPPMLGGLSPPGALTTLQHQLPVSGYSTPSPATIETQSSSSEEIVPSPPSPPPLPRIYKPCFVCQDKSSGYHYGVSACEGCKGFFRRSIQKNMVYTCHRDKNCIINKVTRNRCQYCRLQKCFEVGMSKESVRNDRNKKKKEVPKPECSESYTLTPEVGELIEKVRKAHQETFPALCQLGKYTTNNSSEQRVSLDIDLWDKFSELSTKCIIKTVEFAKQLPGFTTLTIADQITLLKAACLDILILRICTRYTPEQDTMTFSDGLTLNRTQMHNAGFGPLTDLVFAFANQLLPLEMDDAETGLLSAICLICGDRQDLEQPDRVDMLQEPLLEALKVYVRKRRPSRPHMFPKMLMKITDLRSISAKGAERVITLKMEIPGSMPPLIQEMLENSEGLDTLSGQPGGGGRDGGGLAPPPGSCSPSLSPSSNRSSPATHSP
Chain of Retinoic acid receptor (Homo sapiens) (P10826 whole entry, looked up): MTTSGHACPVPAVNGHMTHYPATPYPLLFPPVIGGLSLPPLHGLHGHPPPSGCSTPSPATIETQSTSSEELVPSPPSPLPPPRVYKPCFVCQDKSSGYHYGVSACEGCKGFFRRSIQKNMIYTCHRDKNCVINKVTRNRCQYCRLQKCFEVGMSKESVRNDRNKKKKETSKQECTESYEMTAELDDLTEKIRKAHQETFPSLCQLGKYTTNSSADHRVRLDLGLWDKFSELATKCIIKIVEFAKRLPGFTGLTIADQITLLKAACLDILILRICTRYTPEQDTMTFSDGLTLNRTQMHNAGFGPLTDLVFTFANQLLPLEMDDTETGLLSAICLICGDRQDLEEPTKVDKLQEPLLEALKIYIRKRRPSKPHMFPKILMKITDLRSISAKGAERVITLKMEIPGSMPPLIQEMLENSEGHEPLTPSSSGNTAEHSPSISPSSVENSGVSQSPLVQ
Chain of Retinoic acid receptor (Homo sapiens) (P13631 whole entry, looked up): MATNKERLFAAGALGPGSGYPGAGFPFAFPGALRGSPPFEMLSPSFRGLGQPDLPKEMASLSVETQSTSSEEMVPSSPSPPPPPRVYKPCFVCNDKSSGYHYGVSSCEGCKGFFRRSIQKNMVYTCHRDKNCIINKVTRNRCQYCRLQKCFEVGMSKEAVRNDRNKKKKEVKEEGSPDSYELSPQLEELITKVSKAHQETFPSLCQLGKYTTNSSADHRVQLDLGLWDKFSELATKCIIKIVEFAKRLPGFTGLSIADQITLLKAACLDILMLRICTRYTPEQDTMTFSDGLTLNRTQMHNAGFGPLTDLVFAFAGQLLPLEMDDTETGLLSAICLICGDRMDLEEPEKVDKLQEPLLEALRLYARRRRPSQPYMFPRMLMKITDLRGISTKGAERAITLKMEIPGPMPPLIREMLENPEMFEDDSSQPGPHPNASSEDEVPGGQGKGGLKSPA

SMILES: Cc1cc(SCc2nsc(-c3ccc(C(F)(F)F)cc3)n2)ccc1OC(C)(C)C(=O)O
Activity [1]: 38%

SMILES: Cc1cc(SCc2nc(-c3ccc(C(F)(F)F)cc3)ns2)ccc1OC(C)(C)C(=O)O
EC50 [2]: 79 nM
EC50 [3]: 6 nM
Activity [1]: 51%

SMILES: Cc1cc(OCc2nc(-c3ccc(OC(F)(F)F)cc3)ns2)ccc1OC(C)(C)C(=O)O
EC50 [3]: 12 nM
Activity [1]: 80%

SMILES: Cc1cc(SCc2nc(-c3ccc(C(C)(C)C)cc3)ns2)ccc1OC(C)(C)C(=O)O
Activity [1]: 64%

SMILES: Cc1cc(SCc2nc(-c3ccc(C(F)(F)F)cc3)ns2)ccc1OCC(=O)O
Selectivity ratio [5]: 47
EC50 [4]: > 3000 nM
Activity [1]: 42%

SMILES: Cc1cc(SCc2nc(-c3ccc(Cl)cc3)ns2)ccc1OC(C)(C)C(=O)O
Activity [1]: 38%

SMILES: Cc1cc(SCc2nc(-c3ccc(OC(F)(F)F)cc3)ns2)ccc1OC(C)(C)C(=O)O
Activity [6]: inactive
Activity [7]: inactive
Activity [8]: 74%
Cmax [9]: 6680 ng/mL
bioavailability [10]: 96%
clearance [11]: 2.2 mL/min/kg
AUC [12]: 22000 ng·h/mL
half-life [13]: 5.3 h
Tmax [14]: 0.8 h
Activity [15]: Active
Activity [16]: 85%
EC50 [4]: > 3000 nM
Activity [1]: 44%
Activity [17]: inactive
EC50 [18]: 127 nM
Activity [19]: 80% and 98.9 mg/dl
Activity [20]: 31%
Activity [21]: Active
Activity [22]: inactive

Continued, values first:

Activity [1]: 31%
SMILES: Cc1cc(SCc2nc(-c3ccc(OC(F)(F)F)cc3)ns2)ccc1OC1(C(=O)O)CCCC1

EC50 [4]: > 3000 nM
Activity [1]: 47%
SMILES: Cc1cc(SCc2nsc(-c3ccc(OC(F)(F)F)cc3)n2)ccc1OC(C)(C)C(=O)O

Activity [1]: 71%
SMILES: Cc1cc(OCc2nc(-c3ccc(C(F)(F)F)cc3)ns2)ccc1OC(C)(C)C(=O)O
